The list is not random: actives were taken first. Their share in the collection is about 3.1%.
core dimer inh: inhibitors of HCV core protein dimerization, primary screen, biochemical, TR-FRET, high-throughput | 300,000 compounds, 0.33% hits | TR-FRET GST/Flag-core106 dimerization, 1536-well | inhibition, % at 5 µM | AID 1899, 2009;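 active = inhibition above the mean of all tested compounds plus 3 SD, set per screening campaign, cut at about 45% in these data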
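Material: Tagged HCV core106 pair (GST and Flag) | Amount: GST-core106 13.5 nM, Flag-core106 17 nM | Medium: KF-containing HEPES buffer, pH 7.45, DTT, CHAPS, BSA | Reagent: Eu donor and XL665 acceptor anti-tag antibodies | Schedule: 4 h at 22.5 °C | Technique: Time-resolved FRET, ex 340 nm, em 617 and 671 nm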
Fh CTSL1 inh: Fasciola hepatica cathepsin L1 inhibitors, primary screen, counter-screen for PFM18AAP inhibitor project, biochemical, QFRET, fluorogenic peptide substrate; recombinant F. hepatica cathepsin L1, Z-Leu-Arg-MCA fluorescence; inhibition, % at 5.96 µM; 300,000 compounds, 0.49% hits; AID 1906, 2009;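 active = inhibition above the mean of all tested compounds plus 3 SD, set per screening campaign, cut at about 17% in these data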;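 also: 0% = plate median of test compound wells and 100% = 1 µM Z-Phe-Ala-diazomethylketone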
PP5 inh: PP5 phosphatase inhibitors, primary screen, biochemical, fluorescence; inhibition, % at 6.7 µM; AID 1987, 2009; Serine/threonine-protein phosphatase 5 (Homo sapiens), P53041; purified PP5c, OMFP substrate fluorescence; 320,000 compounds, 0.18% hits;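 active = inhibition above the campaign's mean inhibition across all tested compounds plus 3 SD, cut at about 9.5% in these data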;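 also: 0% = DMSO only and 100% = 100 µM cantharidin control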
Target sequence (P53041 whole entry, looked up): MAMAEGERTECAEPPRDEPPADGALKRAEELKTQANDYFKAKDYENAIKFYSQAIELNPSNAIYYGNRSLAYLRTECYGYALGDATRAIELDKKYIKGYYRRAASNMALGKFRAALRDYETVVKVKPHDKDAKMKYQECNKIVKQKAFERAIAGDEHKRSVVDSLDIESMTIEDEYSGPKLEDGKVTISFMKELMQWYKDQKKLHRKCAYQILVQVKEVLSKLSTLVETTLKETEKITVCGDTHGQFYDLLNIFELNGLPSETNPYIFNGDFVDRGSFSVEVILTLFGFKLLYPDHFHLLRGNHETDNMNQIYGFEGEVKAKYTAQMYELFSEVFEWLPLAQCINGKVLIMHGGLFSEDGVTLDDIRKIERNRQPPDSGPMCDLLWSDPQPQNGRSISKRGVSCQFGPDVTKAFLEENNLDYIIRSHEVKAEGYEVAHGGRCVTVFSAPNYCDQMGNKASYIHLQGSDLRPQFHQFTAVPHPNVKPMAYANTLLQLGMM
NadD block: inhibitors of S. aureus NadD, primary screen, biochemical, colorimetric, uHTS; 360,000 compounds, 0.78% hits; Nicotinate-nucleotide adenylyltransferase NadD (Staphylococcus aureus N315); purified NadD enzyme, colorimetric absorbance read-out; inhibition, % at 20 µM; in the data active = inhibition above about 26%
Myeloid diff 2: induction of myeloid progenitor differentiation, primary screen, cell-based, flow cytometry, MLPCN library. 360,000 compounds, 1% hits. ER-HoxA9 myeloid progenitors, lysozyme-GFP differentiation. calls only at 10 µM. AID 624256, 2012;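 active = normalized GFP-positive differentiation at or above the plate's own cutoff, the solvent-only control mean plus 3 SD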;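 also: cells exposed to compound for four days before flow analysis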
PP1 inh: PP1-alpha phosphatase inhibitors, primary screen, counter-screen for PP5 inhibitor project, biochemical, fluorescence, OMFP substrate, single point | Serine/threonine-protein phosphatase PP1-alpha catalytic subunit (Homo sapiens), P62136 | purified PP1alpha | 320,000 compounds, 0.9% hits | inhibition, % at 6.7 µM | AID 2235, 2010;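 active = inhibition above the mean inhibition of all tested compounds plus 3 SD, computed separately for each screening campaign, cut at about 15% in these data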
* marks the source's active call; other numbers are inactive results; i = inactive; ? = inconclusive; / = not tested or not shown; + = active, no number.

SMILES	core dimer inh	Fh CTSL1 inh	PP5 inh	NadD block	Myeloid diff 2	PP1 inh
O=C1C2CCCN2C(=S)N1c1cc(Cl)ccc1Cl (stereo not given)	/	/	/	0	i	/
CC(=O)NCC(=O)OCC(=O)c1ccccc1	3	-10	1	1	+	-2
Cc1ccc(N2C(=O)C3C4C=CC(CC4)C3C2=O)cc1[N+](=O)[O-] (stereo not given)	-1	-4	3	1	i	2
CC(=O)Nc1cccc(NC(=O)c2ccccc2Cl)c1	/	/	/	-4	i	/
c1cc2nc(C34CC5CC(CC(C5)C3)C4)[nH]c2cn1	-5	0	3	1	+	3
CC(=O)c1c(C)[nH]c(C(=O)CN2C(=O)NC3(CCCCC3C)C2=O)c1C (stereo not given)	/	/	/	-5	i	/
CC(=O)c1ccc(S(=O)(=O)N2CCC(NC(=O)c3ccccc3)CC2)cc1	/	/	/	0	i	/
CCCCn1c(NC(=O)c2ccco2)c(S(=O)(=O)c2ccc(C)cc2)c2nc3ccccc3nc21	/	/	/	24	+	/
O=C(/C=C/c1ccccc1)c1cc(Br)ccc(=O)c1O	8	0	2	15	i	17*
COc1ccc(CCNc2ccc(C(CC(N)=O)NC(=O)c3ccccc3)cc2[N+](=O)[O-])cc1 (stereo not given)	5	7	-2	0	+	1
O=c1ccc2c(-c3ccccc3)c3ccc(O)cc3oc-2c1	66*	-6	-142	9	+	-181
Cc1sc2nc(CN3CCCCC3)nc(Cl)c2c1C	6	3	2	-1	+	-2
COc1ccc(CCNC(=O)c2ccccc2C(=O)NCCc2ccc(OC)c(OC)c2)cc1OC	-8	-3	2	6	i	0
Cc1csc(CN(C)C(=O)C2CCC(=O)N(CCN(C)C)C2)n1 (stereo not given)	-2	19*	0	-2	i	-6
CC(=O)Nc1ccc(NC(=O)N2CCCCC2)cc1	-20	20*	-1	-1	/	-1
CCCC(=O)Nc1ccc(Br)c(Cl)c1	-7	-1	1	-3	i	1
Cc1onc(-c2ccccc2)c1C(=O)N/N=C/c1cccs1	0	1	-1	-3	i	-3
COc1ccc(CC(=O)NCc2ccccc2F)cc1S(=O)(=O)N1CCOCC1	/	/	/	-1	i	/
Cc1cc(-c2n[nH]c(=S)n2/N=C/c2ccc(Cl)c([N+](=O)[O-])c2)n[nH]1	8	-1	0	3	i	2
CN1CC[C@]2(CCN3CCc4c(oc5ccccc45)[C@@H]3C2)N(C)C1=O	6	-1	1	2	i	-4
CC(=O)Oc1oc(-c2ccccc2)nc1C=Nc1ccccc1	-4	26*	-1	-6	i	-2
Cn1ccnc1C(OC(=O)c1ccccc1)C(F)(F)F (stereo not given)	1	0	2	-5	i	0
O=C(COc1coc(CN2CCc3ccccc32)cc1=O)NCCc1ccccc1	4	-1	-1	-3	i	0
Cc1ccc(/C=C2/C(=O)N=C(N)N2C)s1	-15	2	0	1	+	-3
COc1cccc(Nc2nc(C(N)Cc3ccc(F)cc3)cs2)n1 (stereo not given)	/	/	/	0	+	/
SMILES	core dimer inh	Fh CTSL1 inh	PP5 inh	NadD block	Myeloid diff 2	PP1 inh
C/C(=N\NS(=O)(=O)c1ccc(Cl)c([N+](=O)[O-])c1)c1cc2ccccc2o1	3	0	1	2	i	0
COc1cccc(C(=O)NN2c3ccccc3CCc3ccccc32)c1	4	-1	2	-1	+	10
O=C(NCc1ccco1)C1C(=O)Nc2ccccc2C(=O)N1C1CCCCC1 (stereo not given)	/	/	/	/	i	/
COc1cccc(/C=N/NC(=O)c2cc(-c3ccccn3)nc3ccccc23)c1O	/	/	0	48*	i	14
Nc1ccc(-c2c3ccc(=O)cc-3oc3cc(O)ccc23)cc1C(=O)O	-3	4	-14	-6	+	-19
COc1ccccc1C(=O)NCCC(=O)NCC1CCCCC1	/	/	/	-3	i	/
CCCCN(C=O)c1c(CC)nc2c(OCC3CCCCC3)cccn12	/	/	/	2	i	/
Cc1ccc(NC(=S)N2CCC(c3ccc(C)cc3)C2)cc1 (stereo not given)	2	54*	4	1	i	6
CC1(C(=O)NS(=O)(=O)c2cccc(OC(F)F)c2)CCN1C(=O)c1ccccc1CCc1ccccc1 (stereo not given)	/	/	/	9	i	/
Cc1ccc(OCc2nc(-c3cccnc3)no2)cc1C	2	11	-4	-3	i	0
CC1CCCC(C)N1CC(O)Cn1c2ccccc2c2ccccc21 (stereo not given)	-6	0	-1	-6	i	-3
COc1ccc(CO[C@@H]2O[C@H](CO)[C@@H](O)[C@H](O)[C@H]2NC(C)=O)cc1OC	/	/	/	-3	i	/
CC(C)c1ccc(CC(=O)N2CCC2(C)C(=O)NS(=O)(=O)c2ccc(Cl)s2)cc1 (stereo not given)	/	/	/	-7	i	/
COc1cc2ncnc(NCc3cccc(Cl)c3)c2cc1OC	2	-1	1	-1	+	-3
CN(CC(=O)Nc1ccccc1C(F)(F)F)C(=O)C1CCN(S(=O)(=O)c2ccc3c(c2)OCCO3)CC1	1	0	0	6	?	-3
O=S(=O)(Nc1ccccc1N1CCOCC1)c1c(F)cc(F)cc1Br	/	/	/	-3	i	/
O=C(Nc1ccc(Cn2cccn2)cc1)c1ccc(COc2cccc(Br)c2)cc1	19	6	3	5	+	6
Cc1ccccc1-c1cc2nc(-c3ccc([N+](=O)[O-])cc3)cc(=O)n2[nH]1	2	1	0	22	i	16*
CC1=CC(=O)C(C(C)C)=C/C1=C(\c1cc(C(C)C)c(OP(=O)(O)O)cc1C)c1ccccc1C(=O)O	7	8	6	3	i	15*
CCN(CC(=O)Nc1ccc(OC)cc1)C(=O)Cc1cccs1	52*	-2	-1	2	i	1
Cc1ccc(C2C(C(=O)c3ccco3)=C(O)C(=O)N2c2nnc(C)s2)cc1 (stereo not given)	6	1	1	2	i	7
O=C1OCc2cc(NC(=O)C3CCCO3)ccc21 (stereo not given)	-11	4	-2	1	i	0
C/C=C(\C)C(=O)N1CC2(CC(c3cccc(NC(=O)COc4ccc(Cl)cc4)c3)=NO2)C[C@@H]1C(N)=O (stereo not given in full)	-4	0	3	8	i	2
